The term IC50 denotes the concentration needed to halve the response being measured.

This passage reports IC50 results from ChEMBL document CHEMBL1125675, “Synthesis and in vitro biological activity of new deaza analogues of folic acid, aminopterin, and methotrexate with an L-ornithine side chain” (J Med Chem, 1991).

Bounds are passed on as bounds.

Experiment [1] is described as follows: Inhibitory activity against growth of WI-L2 human leukemic cells. The conditions noted are these: WIL2.
The target of another experiment is T1, Dihydrofolate reductase (Homo sapiens, UniProt P00374).
T1 sequence (P00374 whole entry): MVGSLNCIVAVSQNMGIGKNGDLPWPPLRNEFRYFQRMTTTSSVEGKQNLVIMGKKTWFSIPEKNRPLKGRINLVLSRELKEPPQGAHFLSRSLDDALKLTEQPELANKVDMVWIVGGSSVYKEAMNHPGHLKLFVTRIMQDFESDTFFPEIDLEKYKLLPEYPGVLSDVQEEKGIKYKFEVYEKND
As to the kind of experiment: Inhibition of dihydrofolate reductase(DHFR) enzyme from human leukemic lymphoblasts. In short, it runs like this:
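Spectrophotometric read-out at 340 nm. Enzyme was DHFR purified from human leukemic lymphoblasts (WI-L2/M4).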

In a further experiment the test system is L1210. As to the kind of experiment: Inhibitory activity against growth of L1210 murine leukemic cells. The format is functional, cell-based. The conditions noted are these: Mus musculus. The method, boiled down: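 Growth inhibition was measured by an adapted tetrazolium salt method after 48-h exposure. Cells were grown in RPMI 1640 with 10% fetal bovine serum plus antibiotics. Results are expressed as IC50.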

For `NCCCC(NC(=O)c1ccc(NCc2cnc3nc(N)nc(N)c3n2)cc1)C(=O)O` (centres undefined), in experiment [1], inhibition was half-maximal at 2.6 µM (IC50).

Regarding `NCCCC(NC(=O)c1ccc(NCc2cnc3nc(N)nc(N)c3c2)cc1)C(=O)O` (centres undefined), the values for the IC50 (on Dihydrofolate reductase; in experiment [1]; in the experiment with L1210) were 0.027 µM, 0.86 µM and 1.4 µM, respectively.

For the compound `NCCCC(NC(=O)c1ccc(NCc2ccc3nc(N)nc(N)c3c2)cc1)C(=O)O` (centres undefined), the concentration for half-maximal inhibition (IC50) in experiment [1] came to 0.18 µM; in the experiment with L1210, 0.28 µM.

As to `CN(Cc1cnc2nc(N)nc(N)c2n1)c1ccc(C(=O)NC(CCCNCC(=O)O)C(=O)O)cc1` (centres undefined), the 50% inhibitory concentration (IC50) is 0.05 µM against Dihydrofolate reductase, 4.3 µM in experiment [1] and 1.1 µM in the experiment on L1210.

The compound `NCCCC(NC(=O)c1ccc(NCc2cnc3nc(N)nc(O)c3c2)cc1)C(=O)O` (centres undefined) showed an IC50 in the experiment with L1210 of more than 5 µM.

For the compound `NCCCC(NC(=O)c1ccc(NCc2ccc3nc(N)nc(O)c3c2)cc1)C(=O)O` (centres undefined), the results for the concentration for half-maximal inhibition (IC50) against Dihydrofolate reductase and in the experiment with L1210 were 0.75 µM and more than 5 µM, respectively.

As for `NCCCC(NC(=O)c1ccc(NCc2ccc3nc(N)nc(N)c3n2)cc1)C(=O)O` (centres undefined), half-maximal inhibition in the experiment on L1210 (IC50) was put at 0.66 µM. That is a sub-micromolar value.

With `CN(Cc1cnc2nc(N)nc(N)c2n1)c1ccc(C(=O)NC(CCCN)C(=O)O)cc1` (centres undefined), the half-inhibitory concentration (IC50) against Dihydrofolate reductase was 0.16 µM.
